In ChEMBL document CHEMBL1132613 (J Med Chem, 1999):

Tests used:
Rattus norvegicus [1] = assay: Percentage of animals failing to emit 50 lever presses within 15 min in rats at a compound dose of 0.02 mg/kg; assay type: functional
How it was run: (§1)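 Two-lever drug discrimination in male Sprague–Dawley rats (200–220 g at start), trained against saline on LSD tartrate (0.08 mg/kg), DOI HCl (0.4 mg/kg) or LY293284 (0.025 mg/kg). FR50 food-pellet reinforcement, levers counterbalanced, 15-min sessions at 22–24 °C. %D is the share of tested rats not completing 50 lever presses within 15 min.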

Rattus norvegicus [2] = assay: Percentage of animals failing to emit 50 lever presses within 15 min in rats at a compound dose of 0.027 mg/kg; assay type: functional; how it was run: as §1
Rattus norvegicus [3] = assay: Percentage of animals failing to emit 50 lever presses within 15 min in rats at a compound dose of 0.005 mg/kg; assay type: functional; how it was run: as §1
Rattus norvegicus [4] = assay: Percentage of animals failing to emit 50 lever presses within 15 min in rats at a compound dose of 0.01 mg/kg; assay type: functional; how it was run: as §1
Rattus norvegicus [5] = assay: Percentage of animals emitting >80% of lever presses in rats at a compound dose of 0.030 uM/Kg; assay type: functional
How it was run: (§2)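 Male Sprague–Dawley rats (200–220 g) in a two-lever, FR50 food-reinforced task. Rats were trained to discriminate saline from LSD tartrate (0.08 mg/kg), DOI HCl (0.4 mg/kg) or LY293284 (0.025 mg/kg) in 15-min sessions. %SDL is the share of rats making over 80% of presses on the drug lever. %D is the share failing to make 50 presses within 15 min. ED50 by Litchfield–Wilcoxon log-probit.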

Rattus norvegicus [6] = assay: Percentage of animals emitting >80% of lever presses in rats at a compound dose of 0.060 uM/Kg; assay type: functional; how it was run: as §2
Rattus norvegicus [7] = assay: Percentage of animals emitting >80% of lever presses in rats at a compound dose of 0.080 uM/Kg; assay type: functional; how it was run: as §2
Rattus norvegicus [8] = assay: Percentage of animals emitting >80% of lever presses in rats at a compound dose of 0.015 uM/Kg; assay type: functional; how it was run: as §2
[9] = molecular target: T1, 5-hydroxytryptamine receptor 1A (Rattus norvegicus, UniProt P19327); assay: Compound was tested for the displacement of [3H]-8-OH- DPAT from rat brain 5-hydroxytryptamine 1A receptor
T1 sequence (P19327 whole entry): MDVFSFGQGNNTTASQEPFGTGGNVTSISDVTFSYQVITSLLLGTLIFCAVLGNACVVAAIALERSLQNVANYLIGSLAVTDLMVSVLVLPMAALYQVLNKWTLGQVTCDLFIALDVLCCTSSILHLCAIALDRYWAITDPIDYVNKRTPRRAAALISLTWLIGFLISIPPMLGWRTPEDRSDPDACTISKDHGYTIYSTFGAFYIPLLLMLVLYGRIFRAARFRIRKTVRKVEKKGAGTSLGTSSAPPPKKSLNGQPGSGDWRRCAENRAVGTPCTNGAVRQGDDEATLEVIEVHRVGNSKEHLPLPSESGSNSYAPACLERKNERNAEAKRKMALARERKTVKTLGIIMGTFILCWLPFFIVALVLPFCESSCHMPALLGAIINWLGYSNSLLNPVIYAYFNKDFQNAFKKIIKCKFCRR
How it was run: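 Pooled rat hippocampal membranes were preincubated at 37 °C. Buffer was 50 mM Tris HCl pH 7.4 with 0.5 mM Na2EDTA, 10 mM MgCl2, 0.1% Na ascorbate and pargyline. 200–400 μg protein was incubated with [3H]-8-OH-DPAT for 15 min at 37 °C, then GF/C filtered and scintillation counted. Nonspecific binding was defined with 10 μM 5-HT. Triplicate tubes.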

[10] = molecular target: 5-hydroxytryptamine receptor 2A (Homo sapiens, UniProt P28223); assay: Compound was tested for the displacement of [125I]DOI from cloned human 5-hydroxytryptamine 2A receptor
How it was run: (§3)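 Membranes from AV12 hamster fibroblasts stably expressing human 5-HT2A or 5-HT2C. [125I]DOI was about 0.07–0.15 nM final. Buffer was 50 mM Tris-HCl pH 7.4 with 10 μM pargyline, 9.75 mM MgCl2, 0.5 mM Na2-EDTA and 0.1% Na ascorbate. Incubation was 30 min at 37 °C with about 40 μg protein (2A) or 30 μg (2C). Nonspecific binding used 1 μM ketanserin (2A) or 10 μM mianserin (2C). Read by gamma counting; sigmoid nonlinear regression.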

[11] = molecular target: T2, 5-hydroxytryptamine receptor 2C (Homo sapiens, UniProt P28335); assay: Compound was tested for the displacement of [125I]DOI from cloned human 5-hydroxytryptamine 2C receptor; how it was run: as §3
T2 sequence (P28335 whole entry): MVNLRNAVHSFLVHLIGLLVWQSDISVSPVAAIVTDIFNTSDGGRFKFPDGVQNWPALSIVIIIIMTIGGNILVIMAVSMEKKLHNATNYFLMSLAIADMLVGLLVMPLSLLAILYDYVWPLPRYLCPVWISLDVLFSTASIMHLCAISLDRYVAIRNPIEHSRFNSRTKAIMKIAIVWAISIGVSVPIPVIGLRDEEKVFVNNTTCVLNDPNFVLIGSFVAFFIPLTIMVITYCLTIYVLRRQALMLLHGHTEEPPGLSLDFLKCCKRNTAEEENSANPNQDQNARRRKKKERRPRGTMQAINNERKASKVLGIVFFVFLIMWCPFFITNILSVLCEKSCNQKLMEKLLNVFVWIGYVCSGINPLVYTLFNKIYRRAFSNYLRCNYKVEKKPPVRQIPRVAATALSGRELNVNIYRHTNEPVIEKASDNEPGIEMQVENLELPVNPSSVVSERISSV

[12] = molecular target: 5-hydroxytryptamine receptor 2B (Homo sapiens, UniProt P41595); assay: Compound was tested for the displacement of [3H]5-HT from cloned human 5-hydroxytryptamine 2B receptor
How it was run: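 Membranes from AV12 cells stably expressing human 5-HT2B, 100–150 μg protein. [3H]-5-HT was about 2 nM (1.7–2.5 nM) final. Buffer was 50 mM Tris pH 7.4 with 3 mM CaCl2, 10 μM pargyline and 0.1% ascorbic acid. Drug dilutions spanned 6 log units. Incubation was 15 min at 37 °C. Nonspecific binding used 10 μM 5-HT or 1-NP. PEI-soaked GF/B filtration, scintillation counting, triplicate, sigmoid nonlinear regression.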

Rattus norvegicus [13] = assay: Percentage of animals failing to emit 50 lever presses within 15 min in DOI trained rats at a compound dose of 16 mg/kg; assay type: functional; how it was run: as §2
Rattus norvegicus [14] = assay: Percentage of animals failing to emit 50 lever presses within 15 min in DOI trained rats at a compound dose of 4 mg/kg; assay type: functional; how it was run: as §2
Rattus norvegicus [15] = assay: Percentage of animals failing to emit 50 lever presses within 15 min in DOI trained rats at a compound dose of 8 mg/kg; assay type: functional; how it was run: as §2
Rattus norvegicus [16] = assay: Percentage of animals failing to emit 50 lever presses within 15 min in LSD trained rats at a compound dose of 16 mg/kg; assay type: functional; how it was run: as §2
Rattus norvegicus [17] = assay: Percentage of animals failing to emit 50 lever presses within 15 min in LSD trained rats at a compound dose of 2.0 mg/kg; assay type: functional; how it was run: as §2
Rattus norvegicus [18] = assay: Percentage of animals failing to emit 50 lever presses within 15 min in LSD trained rats at a compound dose of 4.0 mg/kg; assay type: functional; how it was run: as §1
Rattus norvegicus [19] = assay: Percentage of animals failing to emit 50 lever presses within 15 min in LSD trained rats at a compound dose of 8.0 mg/kg; assay type: functional; how it was run: as §1
Rattus norvegicus [20] = assay: Percentage of animals failing to emit 50 lever presses within 15 min in […] trained rats at a compound dose of 16 mg/kg; assay type: functional; how it was run: as §1
Rattus norvegicus [21] = assay: Percentage of animals failing to emit 50 lever presses within 15 min in […] trained rats at a compound dose of 2 mg/kg; assay type: functional; how it was run: as §1
Rattus norvegicus [22] = assay: Percentage of animals failing to emit 50 lever presses within 15 min in […] trained rats at a compound dose of 4 mg/kg; assay type: functional; how it was run: as §1
Rattus norvegicus [23] = assay: Percentage of animals emitting >80% of lever presses in DOI trained rats at a compound dose of 12.6 uM/Kg; assay type: functional; how it was run: as §2
Rattus norvegicus [24] = assay: Percentage of animals emitting >80% of lever presses in DOI trained rats at a compound dose of 25.3 uM/Kg; assay type: functional; how it was run: as §2
Rattus norvegicus [25] = assay: Percentage of animals emitting >80% of lever presses in DOI trained rats at a compound dose of 50.6 uM/Kg; assay type: functional; how it was run: as §2
Rattus norvegicus [26] = assay: Percentage of animals emitting >80% of lever presses in LSD trained rats at a compound dose of 25.3 uM/Kg; assay type: functional; how it was run: as §2
Rattus norvegicus [27] = assay: Percentage of animals emitting >80% of lever presses in LSD trained rats at a compound dose of 50.6 uM/Kg; assay type: functional; how it was run: as §2
Rattus norvegicus [28] = assay: Percentage of animals emitting >80% of lever presses in LSD trained rats at a compound dose of 6.32 uM/Kg; assay type: functional; how it was run: as §2
Rattus norvegicus [29] = assay: Percentage of animals emitting >80% of lever presses in […] trained rats at a compound dose of 12.6 uM/Kg; assay type: functional; how it was run: as §2
Rattus norvegicus [30] = assay: Percentage of animals emitting >80% of lever presses in […] trained rats at a compound dose of 25.3 uM/Kg; assay type: functional; how it was run: as §2
Rattus norvegicus [31] = assay: Percentage of animals emitting >80% of lever presses in […] trained rats at a compound dose of 50.6 uM/Kg; assay type: functional; how it was run: as §2
Rattus norvegicus [32] = assay: Percentage of animals emitting >80% of lever presses in […] trained rats at a compound dose of 6.32 uM/Kg; assay type: functional; how it was run: as §2
Rattus norvegicus [33] = assay: Percentage of animals emitting >80% of lever presses in LSD trained rats at a compound dose of 12.6 uM/Kg; assay type: functional; how it was run: as §2
Rattus norvegicus [34] = assay: Percentage of animals failing to emit 50 lever presses within 15 min in […] trained rats at a compound dose of 8 mg/kg; assay type: functional; how it was run: as §1

Sequence of 5-hydroxytryptamine receptor 2B (P41595 whole entry): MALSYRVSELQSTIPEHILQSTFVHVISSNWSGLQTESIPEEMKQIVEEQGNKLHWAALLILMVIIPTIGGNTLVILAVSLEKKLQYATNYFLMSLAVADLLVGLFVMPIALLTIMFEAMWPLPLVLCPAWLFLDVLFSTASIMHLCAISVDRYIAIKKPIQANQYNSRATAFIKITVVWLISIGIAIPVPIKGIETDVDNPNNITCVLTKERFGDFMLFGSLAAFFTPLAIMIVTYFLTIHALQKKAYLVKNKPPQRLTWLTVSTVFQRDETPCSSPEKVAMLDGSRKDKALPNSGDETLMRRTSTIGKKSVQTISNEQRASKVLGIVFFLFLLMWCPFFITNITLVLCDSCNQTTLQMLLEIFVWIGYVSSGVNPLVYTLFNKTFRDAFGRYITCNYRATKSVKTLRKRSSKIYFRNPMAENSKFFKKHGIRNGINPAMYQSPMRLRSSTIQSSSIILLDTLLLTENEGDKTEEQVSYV
Sequence of 5-hydroxytryptamine receptor 2A (P28223 whole entry): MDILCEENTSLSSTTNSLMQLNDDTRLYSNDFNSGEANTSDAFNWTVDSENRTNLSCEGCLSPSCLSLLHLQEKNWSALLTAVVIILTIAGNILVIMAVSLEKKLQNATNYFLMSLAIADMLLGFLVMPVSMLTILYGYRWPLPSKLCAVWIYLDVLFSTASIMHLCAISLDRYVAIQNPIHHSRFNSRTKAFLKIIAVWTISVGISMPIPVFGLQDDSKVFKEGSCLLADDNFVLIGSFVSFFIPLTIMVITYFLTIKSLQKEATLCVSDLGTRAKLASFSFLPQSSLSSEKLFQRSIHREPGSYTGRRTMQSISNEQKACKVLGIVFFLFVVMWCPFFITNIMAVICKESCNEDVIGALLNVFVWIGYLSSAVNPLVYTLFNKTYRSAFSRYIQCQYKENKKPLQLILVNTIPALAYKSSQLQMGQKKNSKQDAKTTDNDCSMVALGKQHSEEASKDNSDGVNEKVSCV

Structure (SMILES): CCCN(CCC)C1Cc2c[nH]c3ccc(C(C)=O)c(c23)C1 (centres undefined) [LY-293284]
- D (Rattus norvegicus [1]): 0%
- D (Rattus norvegicus [2]): 27%
- D (Rattus norvegicus [3]): 8%
- D (Rattus norvegicus [4]): 0%
- SDL (Rattus norvegicus [5]): 45%
- SDL (Rattus norvegicus [6]): 83%
- SDL (Rattus norvegicus [7]): 100%
- SDL (Rattus norvegicus [8]): 9%

Structure (SMILES): CN(C)CCc1c[nH]c2ccsc12
- Ki [9]: 0.076 µM
- Ki [10]: 0.276 µM
- Ki [11]: 0.064 µM
- Ki [12]: 0.214 µM
- D (Rattus norvegicus [13]): 62.5%
- D (Rattus norvegicus [14]): 11%
- D (Rattus norvegicus [15]): 78%
- D (Rattus norvegicus [16]): 62.5%
- D (Rattus norvegicus [17]): 25%
- D (Rattus norvegicus [18]): 22%
- D (Rattus norvegicus [19]): 36%
- D (Rattus norvegicus [20]): 0%
- D (Rattus norvegicus [21]): 8%
- D (Rattus norvegicus [22]): 30%
- SDL (Rattus norvegicus [23]): 37.5%
- SDL (Rattus norvegicus [24]): 0%
- SDL (Rattus norvegicus [25]): 0%
- SDL (Rattus norvegicus [26]): 12.5%
- SDL (Rattus norvegicus [27]): 0%
- SDL (Rattus norvegicus [28]): 0%
- SDL (Rattus norvegicus [29]): 57%
- SDL (Rattus norvegicus [30]): 71%
- SDL (Rattus norvegicus [31]): 83%
- SDL (Rattus norvegicus [32]): 50%
- SDL (Rattus norvegicus [33]): 43%
- D (Rattus norvegicus [34]): 22%
